Reference: ChEMBL document CHEMBL3603777, “Carbon nanotubes supported tyrosinase in the synthesis of lipophilic hydroxytyrosol and dihydrocaffeoyl catechols with antiviral activity against DNA and RNA viruses” (Bioorg Med Chem, 2015)
Converted amounts (≈) assume the structure as drawn. The source made the active and inactive calls. No cut-off for these calls is given here.

How the values were obtained:
Human alphaherpesvirus 1 [1] = assay: Antiviral activity against Herpes simplex type 1 VR-260 infected in African green monkey Vero cells assessed as inhibition of virus-induced plaque formation/cytopathogenicity; format: functional; conditions: Human alphaherpesvirus 1, VR-260, Vero; read-out: ID50 (the source's name)
How it was run: (§1)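 Cell monolayers infected at MOI 0.1 and treated with compound at 25 to 200 μg/mL. Compounds dissolved in DMSO, diluted in maintenance medium (DMEM, 2% heat-inactivated FCS), final DMSO at most 0.01%. Acyclovir is the reference. ID50 is the concentration giving 50% reduction of plaque formation or virus-induced cytopathogenicity, from dose–response curves by linear regression. Values are the mean of three separate assays.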

[2] = tested on: Human poliovirus 1 strain Sabin; assay: Antiviral activity against Poliovirus type 1 Sabin VR-1562 infected in African green monkey Vero cells assessed as inhibition of virus-induced plaque formation/cytopathogenicity; format: functional; conditions: Enterovirus C, VR-1562, Vero; read-out: ID50 (the source's name); how it was run: as §1
Cytomegalovirus = assay: Antiviral activity against Cytomegalovirus VR-538 infected in human HFF1 cells assessed as inhibition of virus-induced plaque formation/cytopathogenicity; format: functional; conditions: Human betaherpesvirus 5, VR-538, HFF-1; read-out: ID50 (the source's name); how it was run: as §1
[3] = Cytotoxicity against human HFF1 cells after 24 hrs by MTT assay; format: cell-based, HFF-1
Echovirus E9 = assay: Antiviral activity against Human echovirus type 9 VR-1050 infected in African green monkey Vero cells assessed as inhibition of virus-induced plaque formation/cytopathogenicity; format: functional; conditions: Enterovirus B, VR-1050, Vero; read-out: ID50 (the source's name); how it was run: as §1
Human adenovirus 2 = assay: Antiviral activity against Adenovirus type 2 VR-1080 infected in human Hep2 cells assessed as inhibition of virus-induced plaque formation/cytopathogenicity; format: functional; conditions: Human mastadenovirus C, VR-1080, HEp-2; read-out: ID50 (the source's name); how it was run: as §1
[4] = Cytotoxicity against human Hep2 cells after 24 hrs by MTT assay; format: cell-based, HEp-2
Human adenovirus 5 = assay: Antiviral activity against Adenovirus type 5 VR-1523 infected in human Hep2 cells assessed as inhibition of virus-induced plaque formation/cytopathogenicity; format: functional; conditions: Human mastadenovirus C, VR-1523, HEp-2; read-out: ID50 (the source's name); how it was run: as §1
[5] = Cytotoxicity against African green monkey Vero cells after 24 hrs by MTT assay; format: cell-based; conditions: chlorocebus sabaeus
Coxsackievirus B3 = assay: Antiviral activity against Coxsackie type B3 virus VR-1034 infected in African green monkey Vero cells assessed as inhibition of virus-induced plaque formation/cytopathogenicity; format: functional; conditions: Enterovirus B, VR-1034, Vero; read-out: ID50 (the source's name); how it was run: as §1
Human alphaherpesvirus 2 = assay: Antiviral activity against Herpes simplex type 2 VR-734 infected in African green monkey Vero cells assessed as inhibition of virus-induced plaque formation/cytopathogenicity; format: functional; conditions: Human alphaherpesvirus 2, VR-734, Vero; read-out: ID50 (the source's name); how it was run: as §1
Human alphaherpesvirus 1 [6] = assay: Inhibition of Herpes simplex type 1 VR-260 adsorption in African green monkey Vero cells assessed as cell-associated viral activity at 5 times ID50 after 120 mins by plaque assay; format: functional, organism-based
How it was run: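 Infective center assay. HSV-1 (10⁶ PFU/mL) preincubated 60 min at 37 °C with compound, chilled to 4 °C, then added to a Vero suspension (10⁶ cells/mL) precooled ≥1 h at 4 °C. Adsorption for 120 min at 4 °C. Cells washed three times with cold DMEM, serially diluted and plaque assayed for cell-associated virus.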

Human alphaherpesvirus 1 [7] = assay: Antiviral activity against Herpes simplex type 1 VR-260 infected in African green monkey Vero cells assessed as virucidal activity at 5 times ID50 after 1 hr by plaque assay; format: functional, organism-based
How it was run: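 HSV-1 suspension (10⁶ PFU/mL) mixed 1:1 by volume with DMEM containing compound at 5× ID50, held 1 h at 37 °C. Residual infectivity measured by plaque assay on Vero cells after diluting below the inhibitory concentration.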

Human alphaherpesvirus 1 [8] = assay: Antiviral activity against Herpes simplex type 1 VR-260 infected in African green monkey Vero cells assessed as inhibition of virus replication at 5 times ID50 treated 2 hrs after virus adsorption period measured after 12 hrs by plaque assay; format: functional, organism-based
How it was run: (§2)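 Confluent Vero monolayers infected with HSV-1 at MOI 0.1, 2 h adsorption at 4 °C for synchronous replication. Inoculum then removed and fresh medium with or without compound added at various times after adsorption. Incubation at 37 °C for 12 h, cultures frozen, virus yield titrated by plaque assay. Mean ± SEM of three separate assays.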

Human alphaherpesvirus 1 [9] = assay: Antiviral activity against Herpes simplex type 1 VR-260 infected in African green monkey Vero cells assessed as protection of host cells from viral infection […] by plaque assay; format: functional, organism-based
Human alphaherpesvirus 1 [10] = assay: Antiviral activity against Herpes simplex type 1 VR-260 infected in African green monkey Vero cells assessed as inhibition of virus replication at 5 times ID50 treated 1 hr after virus adsorption period measured after 12 hrs by plaque assay; format: functional, organism-based; how it was run: as §2
Human alphaherpesvirus 1 [11] = assay: Antiviral activity against Herpes simplex type 1 VR-260 infected in African green monkey Vero cells assessed as reduction of virus yield at 5 times ID50 treated 2 hrs after virus adsorption period measured after 12 hrs by plaque assay; format: functional, organism-based; how it was run: as §2

SMILES | IC50 (Human alphaherpesvirus 1 [1]) | IC50 [2] | IC50 (Cytomegalovirus) | CC50 at 24 h [3] | IC50 (Echovirus E9) | IC50 (Human adenovirus 2) | CC50 at 24 h [4] | IC50 (Human adenovirus 5) | CC50 at 24 h [5] | IC50 (Coxsackievirus B3) | IC50 (Human alphaherpesvirus 2) | inhibition (Human alphaherpesvirus 1 [6]) | Activity (Human alphaherpesvirus 1 [7]) | Activity (Human alphaherpesvirus 1 [8]) | Activity (Human alphaherpesvirus 1 [9]) | Activity (Human alphaherpesvirus 1 [10]) | Activity (Human alphaherpesvirus 1 [11])
O=C(O)CCc1ccc(O)c(O)c1 [DIHYDROCAFFEIC ACID] | > 200 µg/mL | > 200 µg/mL | > 200 µg/mL | > 200 µg/mL | > 200 µg/mL | > 200 µg/mL | > 200 µg/mL | > 200 µg/mL | > 200 µg/mL | > 200 µg/mL | – | – | – | – | – | – | –
CCC(=O)OCCc1ccc(O)c(O)c1 | 20 µg/mL (≈ 95.1 µM) | > 40 µg/mL | > 40 µg/mL | 40 µg/mL (≈ 190 µM) | > 40 µg/mL | > 40 µg/mL | 40 µg/mL (≈ 190 µM) | > 40 µg/mL | 40 µg/mL (≈ 190 µM) | > 40 µg/mL | 40 µg/mL (≈ 190 µM) | – | – | – | – | – | –
CCCOC(=O)CCc1ccc(O)c(O)c1 | > 200 µg/mL | > 200 µg/mL | – | – | > 200 µg/mL | > 200 µg/mL | > 200 µg/mL | > 200 µg/mL | > 200 µg/mL | > 200 µg/mL | – | – | – | – | – | – | –
CCOC(=O)CCc1ccc(O)c(O)c1 | 15 µg/mL (≈ 71.4 µM) | > 75 µg/mL | 40 µg/mL (≈ 190 µM) | 40 µg/mL (≈ 190 µM) | > 75 µg/mL | > 40 µg/mL | 40 µg/mL (≈ 190 µM) | > 40 µg/mL | 75 µg/mL (≈ 357 µM) | 20 µg/mL (≈ 95.1 µM) | 60 µg/mL (≈ 285 µM) | inactive | inactive | inactive | inactive | Active | Active
COC(=O)CCc1ccc(O)c(O)c1 | > 100 µg/mL | > 100 µg/mL | 100 µg/mL (≈ 510 µM) | 100 µg/mL (≈ 510 µM) | > 100 µg/mL | > 100 µg/mL | 100 µg/mL (≈ 510 µM) | > 100 µg/mL | 100 µg/mL (≈ 510 µM) | > 100 µg/mL | > 100 µg/mL | – | – | – | – | – | –
CCCCC(=O)OCCc1ccc(O)c(O)c1 | 25 µg/mL (≈ 105 µM) | > 25 µg/mL | > 25 µg/mL | 25 µg/mL (≈ 105 µM) | > 25 µg/mL | > 25 µg/mL | 25 µg/mL (≈ 105 µM) | > 25 µg/mL | 25 µg/mL (≈ 105 µM) | > 25 µg/mL | – | – | – | – | – | – | –
CC(=O)OCCc1ccc(O)c(O)c1 | 20 µg/mL (≈ 102 µM) | > 100 µg/mL | > 50 µg/mL | 50 µg/mL (≈ 255 µM) | > 100 µg/mL | > 50 µg/mL | 50 µg/mL (≈ 255 µM) | > 50 µg/mL | 100 µg/mL (≈ 510 µM) | 50 µg/mL (≈ 255 µM) | 40 µg/mL (≈ 204 µM) | – | – | – | – | – | –
CCCC(=O)OCCc1ccc(O)c(O)c1 [HYDROXYTYROSOL BUTANOATE] | > 100 µg/mL | > 100 µg/mL | > 100 µg/mL | 100 µg/mL (≈ 446 µM) | > 100 µg/mL | > 100 µg/mL | 100 µg/mL (≈ 446 µM) | > 100 µg/mL | 100 µg/mL (≈ 446 µM) | > 100 µg/mL | 100 µg/mL (≈ 446 µM) | – | – | – | – | – | –
CCCCOC(=O)CCc1ccc(O)c(O)c1 | > 200 µg/mL | > 200 µg/mL | 25 µg/mL (≈ 105 µM) | 100 µg/mL (≈ 420 µM) | > 200 µg/mL | > 200 µg/mL | 200 µg/mL (≈ 839 µM) | > 200 µg/mL | 200 µg/mL (≈ 839 µM) | 100 µg/mL (≈ 420 µM) | > 200 µg/mL | – | – | – | – | – | –
